Bioassay records (PubChem)
STAT1 activator: increases IFN-gamma driven STAT1 reporter signal; NIH 3T3 STAT1-luciferase reporter, luminescence; 100% = IFN-gamma alone, no compound; activation (% of control), % at 5.5 µM; actives 2.6% (n = 200,000); AID 932;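 active means activation above the screen-wide mean activation plus 3 SD, cut at about 130% in these data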;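 further: raw ratio to IFN-gamma control signal so 100% means no change and 0% no light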
APP 5'UTR act: APP 5'UTR luciferase reporter activation; SH-SY5Y APP 5'UTR luciferase reporter, luminescence; zero percent = DMSO vehicle wells; activation, % at 2 µM; actives 1% (n = 190,000); AID 1276;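 active means activation above a set limit, based on mean plus 3 SD of controls, cut at about 140% in these data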
NF-kB neuron act: compounds increasing NF-kB expression in human neuronal cells | AID 1239 | fold change at 12.5 µM | actives 1.6% (n = 190,000) | NF-kB reporter expression; stronger effect = higher value; in the data active means fold change above about 3.3
STAT1 blocker: inhibitors of IFN-gamma induced STAT1 signaling; NIH 3T3 STAT1-luciferase reporter, luminescence; inhibition, % at 5.5 µM; actives 0.35% (n = 200,000);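 active means inhibition above a set limit, the mean inhibition across all tested compounds plus 3 SD, cut at about 34% in these data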;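 further: 0% = IFN-gamma with DMSO and 100% = IFN-gamma with 300 µM nifuroxazide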
STAT3 inh-1: reduces IL-6 driven STAT3 reporter signal; U3A cells, IL-6 STAT3-luciferase reporter, luminescence; host cell line lacks STAT1; inhibition, % at 5.5 µM; AID 862; actives 0.89% (n = 190,000);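 active means inhibition above the mean inhibition across all screened compounds plus 3 SD, cut at about 44% in these data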;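 further: 0% = DMSO only wells and 100% = 100 µM nifuroxazide control wells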
STAT3 act: activators of IL-6 induced STAT3 signaling | U3A cells, IL-6 STAT3-luciferase reporter, luminescence; 100% = signal with IL-6 EC80 alone | activation (% of control), % at 5.6 µM | actives 0.91% (n = 190,000) | AID 871;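 active means activation above the screen-wide mean of compound activation plus 3 SD, cut at about 130% in these data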;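 further: 0% = background luminescence of wells with medium and substrate only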
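System – human U3A cells carrying STAT3-luciferase construct · Probe or stimulus – Interleukin-6, 33 ng/mL · Schedule – compound 1 h, then IL-6 6 h at 37 °C · Signal – luminescence from STAT3-driven luciferase reporter · Evaluation – percent of IL-6-only median luminescence · Benchmarks – IL-6-only high control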
STAT3 inh-2: STAT3 inhibition, confirmation assay. shares compounds with STAT3 inh-1. U3A cells, IL-6 STAT3 luciferase reporter, luminescence; cell line lacks STAT1. inhibition, % at 5.7 µM. actives 45% (n = 1,200);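 active means inhibition above the hit cutoff computed for the primary STAT3 screen, cut at about 44% in these data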;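 further: 0% = IL-6 plus DMSO and 100% = IL-6 plus nifuroxazide control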
NFkB inh STAT3ct: counter-screen for STAT3 inhibitors: NF-kappaB inhibition | actives 36% (n = 1,200) | HEK293T NF-kB luciferase reporter, TNF-alpha induced | shares compounds with STAT3 inh-1 | inhibition, % at 5.7 µM | AID 1308;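 active means inhibition above the mean of solvent-only control wells plus 3 SD, cutoff set per campaign, cut at about 13% in these data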;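 further: 0% = TNF-alpha with DMSO and 100% = TNF-alpha with MG high control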
STAT1 inh STAT3c: counter-screen for STAT3 inhibitors: STAT1 inhibition. shares compounds with STAT3 inh-1. NIH 3T3 STAT1-luciferase reporter, IFN-gamma induced, luminescence. inhibition, % at 5.7 µM. actives 27% (n = 1,200). AID 1317;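 active means inhibition above the mean plus 3 SD of solvent-only control wells, limit set per screening run, cut at about 16% in these data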;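 further: 0% = DMSO with IFN-gamma and 100% = nifuroxazide control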
* marks the source's active call; other numbers are inactive results; . = not tested or not shown. The list is not random: actives were taken first. Their share in the collection is about 4.9%.

SMILES | STAT1 activator | APP 5'UTR act | NF-kB neuron act | STAT1 blocker | STAT3 inh-1 | STAT3 act | STAT3 inh-2 | NFkB inh STAT3ct | STAT1 inh STAT3c
COc1ccc(-c2nsc3c(N4CCCCC4)ncnc23)cc1 | 77.9 | 98.2 | 0.66 | 24.6 | 101.9* | 20.5 | 75.5* | 59.7* | 15.7
O=C(COc1ccc2ccccc2c1)Nc1nccs1 | 83.6 | 190.1* | 6.51* | 16.7 | 77.6* | 38.5 | 39.4 | -17.7 | -72.1
O=C(Nc1ccc(N2CCN(C(=O)c3ccc(Cl)cc3)CC2)cc1)c1cc2ccccc2o1 | 90.3 | . | 1.05 | 10.4 | 70.1* | 43.3 | 64.8* | 18.9* | 7.1
Cc1c(C2C(C#N)=C(N)N(c3cccc([N+](=O)[O-])c3)C3=C2C(=O)CCC3)cnn1C (configuration not stated) | 97.3 | 11.8 | 1.01 | 1.5 | 4.7 | 99.8 | . | . | .
Cc1c(N/C=C/C(=O)c2cccs2)c(=O)n(-c2ccccc2)n1C | 127.8 | 29.0 | 0.91 | -30.4 | 4.3 | 98.7 | . | . | .
C/C(=N/NC(=O)c1ccc2c(c1)OCO2)c1ccc(Br)s1 | 136.3* | 81.5 | 1.54 | -40.9 | 5.9 | 96.8 | . | . | .
Cc1ccc(C(=O)c2ccc(C)cc2)cc1 | 113.7 | 18.1 | 1.02 | -16.3 | 8.2 | 98.7 | . | . | .
O=C(c1ccco1)N1CCN(C(=O)c2cc(-c3ccccc3)nc3ccccc23)CC1 | 104.3 | 2.4 | 0.51 | -4.7 | -8.1 | 111.4 | . | . | .
CCC(=O)N1CCc2cc(S(=O)(=O)Nc3ccc4c(c3)OCCO4)ccc21 | 80.7 | -5.6 | 0.82 | 21.0 | 46.6* | 63.8 | 34.7 | -2.1 | 12.4
CC(C)(C)c1ccc(OCc2ccc(C(=O)NCc3cccnc3)o2)cc1 | 120.7 | 86.4 | 1.35 | -25.1 | -15.7 | 119.9 | . | . | .
COc1ccc(CN2C(=O)c3ccccc3C2C(=O)NC2CCCCCC2)c(OC)c1 (configuration not stated) | 85.5 | 9.0 | 1.26 | 14.6 | 5.3 | 96.8 | . | . | .
CCC(=O)Nc1cccc(C(=O)/C=C/c2ccccc2)c1 | 107.8 | 24.2 | 8.75* | -8.5 | 3.7 | 101.9 | . | . | .
Cc1cccc(N=Nc2c(C)nn(-c3ccccc3)c2N)c1C | 91.0 | 42.2 | 1.24 | 10.3 | 17.3 | 85.8 | . | . | .
N=c1c2c(n(Cc3ccc(Cl)cc3)c3c1CCC3)CCC2 | 79.0 | 2.5 | 0.83 | 23.0 | 53.9* | 57.3 | 43.5* | 4.5 | 23.7*
CC1CCc2nc(NC(=O)Nc3ccc4c(c3)OCO4)sc2C1 (configuration not stated) | 126.2 | 37.3 | 2.11 | -28.9 | 7.9 | 92.6 | . | . | .
CCCCCn1c(=O)[nH]c2cc(C(=O)N3CCN(Cc4ccc5c(c4)OCO5)CC3)ccc2c1=O | 86.0 | 0.3 | 0.62 | 15.1 | 87.1* | 28.1 | 88.0* | 42.0* | 23.4*
CC(=O)C1=C(O)C(=O)N(CCc2ccccc2)C1c1ccccc1[N+](=O)[O-] (configuration not stated) | 95.6 | -1.4 | 0.94 | 5.0 | -26.7 | 119.6 | . | . | .
COc1cc(NC(=O)c2cccs2)c(C(=O)OCC(=O)c2cc(C)n(-c3ccc(F)cc3)c2C)cc1OC | 101.0 | 16.7 | 0.99 | -1.1 | 1.0 | 99.1 | . | . | .
Cc1c(C(=O)OCCOc2ccccc2)[nH]c2c1C(=O)CCC2 | 117.0 | 86.9 | 3.53* | -18.5 | 59.2* | 52.3 | 28.5 | -18.1 | -107.2
O=C(Cn1nnc2ccccc21)C1CC1 | 97.9 | 12.0 | 0.99 | 2.3 | 2.9 | 102.5 | . | . | .
Oc1c(C=Nc2ccccc2)sc2ccccc12 | 117.5 | 77.0 | 4.59* | -20.2 | 65.9* | 47.7 | -16.2 | -28.8 | -21.3
CCOc1cc(S(=O)(=O)NCc2ccncc2)ccc1Cl | 68.9 | -1.6 | 0.91 | 33.9 | 84.5* | 28.4 | 85.4* | 34.3* | 26.9*
